The full list was thinned out, with hits kept by preference.
INS-1E rescue: INS-1E beta cell protection from cytokine death | INS-1E cytokine-induced death, ATP luminescence, 48 h; normalised: neutral wells 0, positive control 100 | protection from cytokine-induced ATP loss, % at 10 µM | 0.1% of 20,000 active;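 active means mean replicate protection from cytokine-induced ATP loss at least 50% and at least 75% of replicates each reaching 50%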
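Assay system – rat INS-1E insulinoma cell line · Quantity – 8000 cells per well · Buffer or medium – RPMI without phenol red, 5% FBS · Schedule – 48 h co-treatment, 10 min post-lysis read · Technique – luminescent ATP assay (CellTiter-Glo)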
A1 apoptosis 2: blocks A1, raising caspase activity | MEF A1-2A-BIM cells, caspase-Glo luminescence, 3 h; percent of clofoctol response, DMSO zero | caspase activation, % (test concentration not listed) | 24,000 tested, under 10 active; in the data active means caspase activation above about 5.9%
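Material: mouse embryonic fibroblasts co-expressing A1 and BIM (A1-2A-BIM), primed for A1 dependence / Quantity: 2500 cells/well / Buffer or medium: RPMI-1640 growth medium with 10% FBS / Doses: 50 nL compound per well, pinned / Schedule: 3 h compound exposure at 37 °C / Signal: Caspase-Glo luminescence (DEVD substrate) / Measure: Caspase-3/7 activation, seen as rise in luminescence signal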
T cruzi intra: intracellular Trypanosoma cruzi inhibition; activity score (inhibition), % at 5.01 µM; 4.9% of 22,000 active; intracellular Trypanosoma cruzi in host cells, plate reader; in the data active means activity score above about 55%;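 further: parasites and compound incubated about four days before reading; 0% = median of neutral control wells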
An asterisk follows results filed as active; · = no result given.

SMILES	INS-1E rescue	A1 apoptosis 2	T cruzi intra
O=C(CCCCCC(=O)N/N=C/c1cccnc1)NO	8	0	-3
Cc1ccc(S(=O)(=O)Nc2ccc3c(c2)CC(=O)N([C@H](C)CO)C[C@H](C)[C@@H](CN(C)S(=O)(=O)c2ccc(Cl)cc2)O3)cc1	·	0	·
O=C(CCCCCCC(=O)Nc1ccccc1O)N/N=C/c1cc(Br)cs1	10	1	-6
O=C(CCCCCCC(=O)Nc1ccccc1O)NN=C1CCCCCC1	12	-2	-3
C[C@H](CO)N1C[C@H](C)[C@H](CN(C)Cc2ccc(Cl)c(Cl)c2)Oc2ccc(NC(=O)Nc3cccc4ccccc34)cc2CC1=O	-5	2	68*
COC(=O)CCCCCCC(=O)N/N=C/c1ccc(-c2ccccc2)c(F)c1	5	-2	1
C[C@@H]1CN([C@@H](C)CO)C(=O)Cc2cc(NC(=O)Nc3ccc(C(F)(F)F)cc3)ccc2O[C@@H]1CN(C)Cc1ccc(C(=O)Nc2ccccc2N)cc1	-28	·	84*
C[C@H](CO)N1C[C@H](C)[C@H](CN(C)Cc2ccc(F)cc2)Oc2ncc(-c3cccc(C(F)(F)F)c3)cc2C1=O	·	·	62*
O=C(N/N=C/c1cn(S(=O)(=O)c2ccccc2)c2ccccc12)c1ccccc1O	-25	·	-9
O=C(N/N=C/c1ccc(N(c2ccccc2)c2ccccc2)cc1)c1ccccn1	0	·	42
C[C@H](CO)N1C[C@H](C)[C@H](CN(C)Cc2ccc3c(c2)OCO3)Oc2ncc(-c3cccc(C(F)(F)F)c3)cc2C1=O	-13	1	62*
C[C@@H]1CN([C@H](C)CO)C(=O)c2cc(NS(=O)(=O)c3ccc(F)cc3)ccc2O[C@@H]1CN(C)Cc1ccc(C(=O)Nc2ccccc2N)cc1	8	·	16
C[C@H]1CN([C@@H](C)CO)C(=O)c2cccc(NS(=O)(=O)c3ccc(Cl)cc3)c2O[C@H]1CN(C)Cc1ccc(-c2ccccc2)cc1	-37	·	59*
C[C@@H]1CN([C@H](C)CO)C(=O)c2cc(NC(=O)Nc3ccc(C(F)(F)F)cc3)ccc2O[C@H]1CN(C)Cc1ccc2c(c1)OCO2	-19	·	36
O=C(NO)c1ccc(C(=O)N/N=C/c2cccs2)cc1	-1	0	6
COc1cccc(-c2cnc3c(c2)C(=O)N([C@H](C)CO)C[C@H](C)[C@H](CN(C)S(C)(=O)=O)O3)c1	·	1	4
CCn1c2ccccc2c2cc(/C=N/NC(=O)c3ccccc3O)ccc21	-3	1	17
C[C@@H]1CN([C@@H](C)CO)C(=O)c2cccc(NC(=O)Nc3ccccc3)c2O[C@@H]1CN(C)Cc1ccc(Oc2ccccc2)cc1	-44	·	-16
C[C@@H]1CN([C@H](C)CO)C(=O)Cc2cc(NC(=O)C3CC3)ccc2O[C@H]1CN(C)Cc1ccc(-c2ccccc2)cc1	-5	-1	15
Cc1ccc(S(=O)(=O)N2CCC[C@H]2CN=[N+]=[N-])cc1	·	1	·
O=S(=O)(N[C@@H]1CCN(Cc2ccc(OCCO)cc2)C1)c1cc(C(F)(F)F)ccc1Cl	·	0	·
CC(C)NC(=O)Nc1ccc2c(c1)CC(=O)N([C@@H](C)CO)C[C@@H](C)[C@@H](CN(C)Cc1ccc(C(=O)Nc3ccccc3N)cc1)O2	-23	·	40
Cc1ccc(S(=O)(=O)N(C)C[C@@H]2Oc3ncc(C#Cc4ccc(F)cc4)cc3C(=O)N([C@H](C)CO)C[C@@H]2C)cc1	·	·	59*
O=C(CCCCCCC(=O)Nc1ccccc1O)N/N=C/c1cc(Br)cc([N+](=O)[O-])c1O	-13	-1	7
CC(C)(C)OC(=O)N1CCC[C@H]1/C=N/NC(=O)CCCCC(=O)NO	2	·	-4
SMILES	INS-1E rescue	A1 apoptosis 2	T cruzi intra
C[C@@H]1CN([C@@H](C)CO)C(=O)Cc2cc(NC(=O)Nc3ccc(F)cc3)ccc2O[C@@H]1CN(C)Cc1ccc(Oc2ccccc2)cc1	0	·	75*
COc1ccc(CN(C)C[C@@H]2Oc3ccc(NS(=O)(=O)c4ccc(Cl)cc4)cc3CC(=O)N([C@H](C)CO)C[C@@H]2C)cc1	-1	0	27
C[C@@H]1CN([C@H](C)CO)C(=O)c2cccc(NS(=O)(=O)c3ccc(Cl)cc3)c2O[C@H]1CN(C)Cc1ccc(-c2ccccc2)cc1	-9	·	33
COc1ccc(S(=O)(=O)Nc2ccc3c(c2)C(=O)N([C@H](C)CO)C[C@@H](C)[C@H](CN(C)Cc2ccc(C(F)(F)F)cc2)OCCCC[C@@H](C)O3)cc1	·	0	·
Cc1ccc(S(=O)(=O)Nc2ccc3c(c2)C(=O)N([C@H](C)CO)C[C@@H](C)[C@@H](CN(C)Cc2ccc(Cl)c(Cl)c2)O3)cc1	-19	·	36
C=CCNC(=O)[C@@H]1[C@H]2C(=O)O[C@H](c3ccccc3)[C@H](c3ccccc3)N2[C@H](c2ccccc2OCCO)[C@@]12C(=O)Nc1ccccc12	·	0	·
C[C@H]1CN([C@@H](C)CO)C(=O)c2cc(NS(=O)(=O)c3ccccc3)ccc2O[C@@H]1CN(C)Cc1ccc(Cl)c(Cl)c1	-7	·	62*
C[C@@H]1CN([C@H](C)CO)C(=O)c2cccc(NC(=O)c3nc4ccccc4s3)c2O[C@@H]1CN(C)S(=O)(=O)c1ccc(Cl)cc1	-19	0	43
O=C(N/N=C/c1cccnc1)c1ccccc1O	·	-4	·
COC(=O)CCCCCCC(=O)N/N=C/c1sccc1C	3	1	-9
C[C@@H]1CCCCO[C@@H](CN(C)C(=O)Nc2ccc(F)cc2)[C@@H](C)CN([C@H](C)CO)C(=O)c2cc(NS(=O)(=O)c3ccc(Cl)cc3)ccc2O1	-6	0	65*
O=C1O[C@H](c2ccccc2)[C@H](c2ccccc2)N2[C@H]1[C@@H](C(=O)O)[C@]1(C(=O)Nc3ccc(C#CC4=CCCCC4)cc31)[C@H]2c1ccc(O)cc1	·	-1	·
COc1ccc(CN(C)C[C@@H]2Oc3c(NC(=O)c4nc5ccccc5s4)cccc3C(=O)N([C@@H](C)CO)C[C@H]2C)cc1	-15	-1	47
O=C(NO)c1ccc(C(=O)N/N=C/c2ccc(O)c(F)c2)cc1	9	·	-8
COc1ccc(CN(C)C[C@@H]2Oc3ccc(NS(=O)(=O)c4ccc(C)cc4)cc3CC(=O)N([C@@H](C)CO)C[C@H]2C)cc1	·	-1	·
C[C@@H]1CN([C@H](C)CO)C(=O)c2cc(NC(=O)Nc3ccc(C(F)(F)F)cc3)ccc2O[C@H]1CN(C)Cc1ccc(-c2ccccc2)cc1	-68	0	86*
COC(=O)CCCCCCC(=O)N/N=C\c1cccnc1Br	8	0	-4
CO[C@H]1O[C@H](CO)[C@@H](OC(=O)Nc2ccccc2)[C@H](OC(=O)Nc2ccccc2-c2ccccc2)[C@@H]1OC(=O)Nc1ccccc1-c1ccccc1	·	-1	·
C[C@H](CO)N1C[C@H](C)[C@@H](CN(C)CC2CCCCC2)Oc2c(NC(=O)c3ccncc3)cccc2C1=O	-6	·	57*
CC(C)(C)OC(=O)NC1(/C=N/NC(=O)CCCCCCC(=O)O)CCCC1	-3	0	-21
O=C(N/N=C/c1cn(S(=O)(=O)c2ccccc2)c2ccccc12)c1ccccn1	2	0	30

Bioassay records deposited in PubChem BioAssay by Broad Institute.
